# Test results taken from ChEMBL document CHEMBL1955778, “Design and synthesis of novel 7-aminoquinazoline derivatives: antitumor and anticonvulsant activities” (Bioorg Med Chem Lett, 2012).
# Legend:
# SNB-19 = test: Growth inhibition of human SNB19 cells at 10 uM relative to control; type: functional; conditions: read-out: GI
# Summary of the method: (§1)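 Single-dose screen across the 60-cell-line human tumor panel at 10 μM. Growth inhibition is reported as a percentage, taken as 100 minus the % growth relative to untreated control.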
# [1] = Neurotoxicity in ip dosed mouse assessed as impaired motor coordination administered 30 mins prior to test by chimney test; type: toxicity, organism-based; conditions: in vivo
# Summary of the method: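 Mice, Chimney test. TD50 is the dose that produces minimal neurological toxicity (impaired motor coordination) in 50% of animals, estimated from testing at several doses.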
# HCT-116 = test: Growth inhibition of human HCT116 cells at 10 uM relative to control; type: functional; conditions: read-out: GI
# Summary of the method: (§2)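 Each cell line in a 60-line human tumour panel exposed to one 10 μM concentration. Growth inhibition percentage computed as 100 minus the percentage activity relative to control.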
# NCI-H522 = test: Growth inhibition of human NCI-H522 cells at 10 uM relative to control; type: functional; conditions: read-out: GI; summary of the method: as §2
# [2] = Toxicity in ip dose mouse assessed as mortality; type: organism-based; conditions: in vivo
# Summary of the method: (§3)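 In mice, LD50 is the dose causing 50% mortality. ED50 is the dose protecting 50% of mice against pentylenetetrazole-induced seizures. Therapeutic index = LD50/ED50.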
# K562 = test: Growth inhibition of human K562 cells at 10 uM relative to control; type: functional; conditions: read-out: GI; summary of the method: as §2
# OVCAR-4 = test: Growth inhibition of human OVCAR4 cells at 10 uM relative to control; type: functional; conditions: read-out: GI; summary of the method: as §2
# MOLT-4 = test: Growth inhibition of human MOLT4 cells at 10 uM relative to control; type: functional; conditions: read-out: GI; summary of the method: as §2
# NCI-H23 = test: Growth inhibition of human NCI-H23 cells at 10 uM relative to control; type: functional; conditions: read-out: GI; summary of the method: as §2
# Mus musculus [3] = test: Anticonvulsant activity in mouse assessed as protection against picrotoxin-induced seizure at 1 mmol/kg, ip administered 30 min prior to picrotoxin-challenge measured after 60 mins relative to control; type: functional
# NCI-H226 = test: Growth inhibition of human NCI-H226 cells at 10 uM relative to control; type: functional; conditions: read-out: GI; summary of the method: as §2
# MDA-MB-468 = test: Growth inhibition of human MDA-MB-468 cells at 10 uM relative to control; type: functional; conditions: read-out: GI; summary of the method: as §2
# [4] = Growth inhibition of human Hs 578T cells at 10 uM relative to control; type: functional; conditions: read-out: GI; summary of the method: as §2
# OVCAR-8 = test: Growth inhibition of human OVCAR8 cells at 10 uM relative to control; type: functional; conditions: read-out: GI; summary of the method: as §2
# EKVX = test: Growth inhibition of human EKVX cells at 10 uM relative to control; type: functional; conditions: read-out: GI; summary of the method: as §2
# HL-60(TB) = test: Growth inhibition of human HL-60(TB) cells at 10 uM relative to control; type: functional; conditions: read-out: GI
# Summary of the method: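 Single-dose screen at 10 μM across the 60-cell-line tumour panel. Percent growth inhibition = 100 minus percent growth activity relative to untreated control.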
# SF-268 = test: Growth inhibition of human SF268 cells at 10 uM relative to control; type: functional; conditions: read-out: GI; summary of the method: as §2
# PC-3 = test: Growth inhibition of human PC3 cells at 10 uM relative to control; type: functional; conditions: read-out: GI; summary of the method: as §2
# Mus musculus [5] = test: Anticonvulsant activity in mouse assessed as protection against pentylenetetrazol-induced seizure at 1 mmol/kg, ip administered 30 min prior to pentylenetetrazol-challenge measured after 60 mins relative to control; type: functional
# KM12 = test: Growth inhibition of human KM12 cells at 10 uM relative to control; type: functional; conditions: read-out: GI; summary of the method: as §2
# HCT-15 = test: Growth inhibition of human HCT15 cells at 10 uM relative to control; type: functional; conditions: read-out: GI; summary of the method: as §2
# Mus musculus [6] = test: Anticonvulsant activity in mouse assessed as protection against maximal electroshock-induced seizure at 1 mmol/kg, ip administered 30 min prior to maximal electroshock-challenge measured after 60 mins relative to control; type: functional
# SN12C = test: Growth inhibition of human SN12C cells at 10 uM relative to control; type: functional; conditions: read-out: GI; summary of the method: as §1
# A549 = test: Growth inhibition of human A549 cells at 10 uM relative to control; type: functional; conditions: read-out: GI; summary of the method: as §2
# T47D = test: Growth inhibition of human T47D cells at 10 uM relative to control; type: functional; conditions: read-out: GI; summary of the method: as §1
# [7] = Growth inhibition of human 786-O cells at 10 uM relative to control; type: functional; conditions: 786-0, read-out: GI; summary of the method: as §2
# SNB-75 = test: Growth inhibition of human SNB75 cells at 10 uM relative to control; type: functional; conditions: read-out: GI; summary of the method: as §1
# Mus musculus [8] = species: Mus musculus; test: Protective index, ratio of TD50 for mouse to ED50 for pentylenetetrazol-induced seizure in mouse; type: functional
# Summary of the method: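 Mice. Index is TD50/ED50. TD50 is the dose causing minimal neurological toxicity in 50% of mice in the Chimney test. ED50 is the dose protecting 50% of mice against pentylenetetrazole-induced seizures. Both are estimated from testing at several doses.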
# Mus musculus [9] = test: Anticonvulsant activity in mouse assessed as protection against strychnine-induced seizure at 1 mmol/kg, ip administered 30 min prior to strychnine-challenge measured after 60 mins relative to control; type: functional
# RPMI-8226 = test: Growth inhibition of human RPMI8226 cells at 10 uM relative to control; type: functional; conditions: read-out: GI; summary of the method: as §2
# UO-31 = test: Growth inhibition of human UO31 cells at 10 uM relative to control; type: functional; conditions: read-out: GI; summary of the method: as §1
# SR = test: Growth inhibition of human SR cells at 10 uM relative to control; type: functional; conditions: read-out: GI; summary of the method: as §1
# CAKI-1 = test: Growth inhibition of human CAKI-1 cells at 10 uM relative to control; type: functional; conditions: read-out: GI; summary of the method: as §2
# Mus musculus [10] = test: Anticonvulsant activity in ip dosed mouse assessed as protection against pentylenetetrazol-induced seizure administered 30 min prior to pentylenetetrazol-challenge measured after 60 mins; type: functional
# Summary of the method: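 Mice received several doses for quantification. ED50 taken as the dose protecting 50% of mice against pentylenetetrazol-induced seizures.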
# [11] = Therapeutic index, ratio of LD50 for mouse to ED50 for pentylenetetrazol-induced seizure in mouse; type: organism-based; conditions: in vivo, read-out: Ratio LD50/ED50; summary of the method: as §3
# MDA-MB-435 = test: Growth inhibition of human MDA-MB-435 cells at 10 uM relative to control; type: functional; conditions: read-out: GI; summary of the method: as §2
# MCF7 = test: Growth inhibition of human MCF7 cells at 10 uM relative to control; type: functional; conditions: read-out: GI; summary of the method: as §2
# U-251 = test: Growth inhibition of human U251 cells at 10 uM relative to control; type: functional; conditions: read-out: GI; summary of the method: as §1
# CCRF-CEM = test: Growth inhibition of human CCRF-CEM cells at 10 uM relative to control; type: functional; conditions: read-out: GI; summary of the method: as §2
# MDA-MB-231 = test: Growth inhibition of human MDA-MB-231 cells at 10 uM relative to control; type: functional; conditions: read-out: GI; summary of the method: as §2
# SK-MEL-28 = test: Growth inhibition of human SK-MEL-28 cells at 10 uM relative to control; type: functional; conditions: read-out: GI; summary of the method: as §2
smiles,measurement,setting,value
Cc1ccccc1-n1c(C)nc2cc(N3C(=O)CSC3c3ccccc3)ccc2c1=O (stereo unspecified),inhibition of growth at 10 µM,SNB-19,9.7%
same,TD50 at 0.5 h,[1],750 µmol/kg
same,inhibition of growth at 10 µM,HCT-116,16%
same,inhibition of growth at 10 µM,NCI-H522,18%
same,LD50,[2],1500 µmol/kg
same,inhibition of growth at 10 µM,K562,37.6%
same,inhibition of growth at 10 µM,OVCAR-4,3%
same,inhibition of growth at 10 µM,MOLT-4,46.3%
same,inhibition of growth at 10 µM,NCI-H23,4.4%
same,Activity,Mus musculus [3],50%
same,inhibition of growth at 10 µM,NCI-H226,14.3%
same,inhibition of growth at 10 µM,MDA-MB-468,25.8%
same,inhibition of growth at 10 µM,[4],6%
same,inhibition of growth at 10 µM,OVCAR-8,5%
same,inhibition of growth at 10 µM,EKVX,12.8%
same,inhibition of growth at 10 µM,HL-60(TB),32.7%
same,inhibition of growth at 10 µM,SF-268,14.2%
same,inhibition of growth at 10 µM,PC-3,26.9%
same,Activity,Mus musculus [5],100%
same,inhibition of growth at 10 µM,KM12,15.5%
same,inhibition of growth at 10 µM,HCT-15,13.3%
same,Activity,Mus musculus [6],100%
same,inhibition of growth at 10 µM,SN12C,3%
same,inhibition of growth at 10 µM,A549,8.1%
same,inhibition of growth at 10 µM,T47D,25.8%
same,inhibition of growth at 10 µM,[7],3%
same,inhibition of growth at 10 µM,SNB-75,19.5%
same,Ratio TD50/ED50,Mus musculus [8],1.06
same,Activity,Mus musculus [9],0%
same,inhibition of growth at 10 µM,RPMI-8226,21.4%
same,inhibition of growth at 10 µM,UO-31,22%
same,inhibition of growth at 10 µM,SR,35.3%
same,inhibition of growth at 10 µM,CAKI-1,15.6%
same,ED50,Mus musculus [10],700 µmol/kg
same,selectivity ratio,[11],2.13
same,inhibition of growth at 10 µM,MDA-MB-435,9.7%
same,inhibition of growth at 10 µM,MCF7,21.8%
same,inhibition of growth at 10 µM,U-251,13%
same,inhibition of growth at 10 µM,CCRF-CEM,31.1%
same,inhibition of growth at 10 µM,MDA-MB-231,17.3%
same,inhibition of growth at 10 µM,SK-MEL-28,5%
